Laboratory results published in ChEMBL document CHEMBL4513216, “Probing the Open Global Health Chemical Diversity Library for Multistage-Active Starting Points for Next-Generation Antimalarials” (ACS Infect Dis, 2020).

Assay: Toxicity liver stage against HepG2, at 10uM
Format: cell-based
Set-up: test concentration 10 uM, cell line HepG2-A16-CD81EGFP
Settings: human, HepG2-A16-CD81EGFP cells; read-out: INHIBITION
Summary of the method: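 Uninfected HepG2-A16-CD81EGFP cells, 3 × 10^3 per well, 1536-well, plated on prespotted compound at 10 μM final, parasite-free screening media added to match infected plates; puromycin 10 μM positive, DMSO 0.5% negative; run in parallel with 48 h PbLuc assay at 37 °C, 5% CO2; viability by CellTiter-Glo luminescence, normalized to controls.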

Structure (SMILES) | cytotoxicity at 10 µM
COCCOc1ccnc(-c2noc([C@@H]3CCCN3C)n2)c1 | -7.18%
CC(C)(C)CN1CCC[C@H]1c1nc(-c2cncnc2N)no1 | -3.66%
COC(=O)[C@@H]1Cc2c[nH]c3cccc(c23)[C@H](CC(C)C)N1 | 9.57%
CN1CCC(N[C@@H]2CO[C@H](CNC(=O)C3CCCC3)[C@H]2O)CC1 | -4.63%
CC[C@H]1CN2CC[C@H]1C[C@@H]2CNC(=O)c1ccco1 | 3.46%
CCOC(=O)[C@H]1[C@@H](O)C(=O)N(C)C12CCN(C(=O)OC)CC2 | -0.817%
CCOC(=O)CNC(=O)N1CCC(OC)c2ccccc2N(C)C(=O)C1 (stereo not given) | 3.36%
COc1ccc2c3c1CN(S(C)(=O)=O)CC3=CC(C)(C)CO2 | 7.77%
CC(C)OCC(=O)Nc1ccc(Oc2ccc3c(c2)OCO3)nc1 | -13.1%
CCN(CC)c1nc2ccsc2c(=O)n1CCC(=O)NCc1cccs1 | -5.27%
COc1ccc(Cl)cc1NC(=O)CN1CCc2nc(NC(C)=O)sc2C1 | -4.2%
CCOCC1c2c(ncn2C(C)C)CCN1C(=O)CC (stereo not given) | 4.17%
Cc1cnc(N2CCC[C@@H]3CN(S(C)(=O)=O)C[C@@H]32)nc1 | 9.34%
CN1CCN([C@@H]2CN(C(=O)c3ccnnc3)[C@@H]3CCCO[C@H]23)CC1 | 7.16%
CCS(=O)(=O)N1CCC2(CC1)CC(OCC1CC1)CO2 (stereo not given) | 7.92%
Nc1nc2c(s1)C(c1c(F)cccc1Cl)CC(=O)N2 (stereo not given) | 4.21%
CCC1=NC(SCC(=O)c2ccc(Cl)cc2)c2cc(CC)sc2N1 (stereo not given) | 8.16%
Cc1nn(C)c2cn(CC(=O)N3CCN(c4ccccn4)CC3)nc12 | 3.57%
Cc1ccn(-c2ccnc(N3CCSCC3)n2)n1 | 9.87%
O=C(c1c(F)cccc1F)N1CCC[C@@H]1Cn1c(=O)oc2ccccc21 | 4.42%
CCn1cc(CN2CCC(c3ncc(Cl)cc3S(C)(=O)=O)CC2)c(C)n1 | 5.68%
COCC(=O)NCCc1nc2cc(-c3ccc(OC)cc3)ncn2n1 | 10.5%

Structure (SMILES) | cytotoxicity at 10 µM
COc1c(CNCCc2c[nH]c3ccccc23)c(C)nn1C | 15%
CCc1ccc(S(=O)(=O)Nc2cnccc2C)s1 | -3.63%
CN1CCN(C)C(CNC(=O)N(C)Cc2ccc(Cl)c(F)c2)C1 (stereo not given) | 6.32%
CNc1ncc(C(=O)N2CCCC(Cc3ccccc3OC)C2)s1 (stereo not given) | -0.094%
Cc1cc(C)n(CC(C)CNC(=O)N(C)Cc2cc(C)on2)n1 (stereo not given) | -10.2%
Cc1ccc(C(=O)N2CCN(c3ncnc4nc(N)ccc34)CC2)cc1 | 8.88%
COC(=O)CN(C(=O)c1cccc(F)c1Cl)c1cccc(C)n1 | 9.5%
O=C(c1ccoc1)N1CCC(O)(C(F)(F)F)CC1 | 3.88%
CCC1CN(CCCO)c2ccccc2O1 (stereo not given) | -7.24%
COC1CCCN(C(=O)NCc2ccc(C(=O)N(C)C(C)C)cc2)C1 (stereo not given) | -24.8%
CN(C(=O)c1ccncc1F)c1ccccc1S(C)(=O)=O | 2.23%
CC(C)CCn1ccc(NC(=O)N2CCCC2C(C)(C)O)n1 (stereo not given) | 5.07%
COc1ccc(CNCCc2cc(F)cc3c2OCOC3)c(OC)c1 | -3.41%
CC(CN1CCOCC1)NC(=O)c1cc(Cl)c2c(c1)OCO2 (stereo not given) | -2.35%
Cc1csc(N2CCN(Cc3nccn3C)CC2C)n1 (stereo not given) | -0.274%
Cc1n[nH]c(C)c1CNC(=O)N1CCCC(Cc2nccn2C)C1 (stereo not given) | -19.2%
CN(C)c1cc(C(=O)NCC2(c3cccc(F)c3)CCOCC2)ccn1 | 8.8%
CCN(CCc1nccs1)C(=O)c1ncoc1C | 11.3%
Cc1nc(CNc2ccc(C(=O)NCc3ccco3)cc2C)no1 | 5.38%
Cc1cc(C)n(-c2ccc(C(=O)NCC(c3cccs3)N(C)C)cc2)n1 (stereo not given) | 4.58%
Cc1nnc(CN(Cc2ccc(Cl)c(Cl)c2)C(C)C)o1 | 4.91%
CNC(=O)c1ccc2c(c1O)OC(C)(C)C2 | -6.08%

Structure (SMILES) | cytotoxicity at 10 µM
CCOc1ccc(C#N)cc1NC(=O)N1CCOC(C(N)=O)C1 (stereo not given) | 12.9%
COC1CCCN(C(=O)c2sc(CC(C)C)nc2C)C1 (stereo not given) | 10.9%
CC(C)c1nnc2n1CCN(C(=O)c1ccc3c(c1)NC(=O)CO3)C2 | 7.07%
Cc1ccc2ncnc(N3CCOCC3c3c(C)nn(C)c3C)c2c1 (stereo not given) | 12.2%
CCN(Cc1nc(C(C)C)no1)Cc1cccs1 | -8.57%
CC1Cc2ccccc2N1Cc1occc1C(=O)OCC(N)=O (stereo not given) | -9.18%
CC(C)c1ccc(-c2nnn(CCNS(C)(=O)=O)n2)cc1 | -3.51%
CC(=O)c1c(F)cccc1N1CCC(CS(N)(=O)=O)CC1 | -7.79%
Cc1nc(C)n(CC2CN(CC(=O)Nc3nccs3)CCO2)n1 (stereo not given) | -13.8%
CNC(=O)[C@@H]1C[C@@H]2CCN(Cc3ccoc3)C[C@H]2O1 | -108%
O=C(c1cscn1)N1CC[C@H]2C[C@H](c3nnc(C4CC4)o3)O[C@@H]2C1 | -111%
CCN1Cc2c(C(=O)NC(C)C(C)C)ncn2-c2ccccc2S1(=O)=O (stereo not given) | -66.3%
O=C(c1ccco1)N1CC[C@@H]2[C@H]1CCC(=O)N2c1ccccc1 | -110%
Cc1nc(NCC2CC2)nc2c1COCC21CCN(C(=O)NC(C)C)C1 (stereo not given) | -83.2%
CC(C)NC(=O)C1CN(C(=O)c2ccccc2)CC12CCOCC2 (stereo not given) | -82.6%
Cc1cc2cc(NC(=O)Cn3ncc(N4CCCC4)cc3=O)ccc2o1 | -0.273%
CCCn1cnnc1CNC(=O)C1COc2cc(OC)ccc2C1 (stereo not given) | 3.21%
CCN(CC)Cc1cc(C(=O)N2CCCC(CC)(C(=O)O)C2)c(C)o1 (stereo not given) | 7.25%
CCCn1ccnc1-c1nccn1CCC(N)=O | -10.3%
CCc1nnc(CN(CC)C(=O)C(C)n2ccnc2C(C)C)o1 (stereo not given) | 6.23%
O=C(O)c1cc(-n2cc3c(n2)CCC3)cc(S(=O)(=O)NC2CCCC2)c1 | -2.05%
CCN(Cc1cnc(-c2ccccn2)nc1)C1CCS(=O)(=O)C1 (stereo not given) | -5.24%

Structure (SMILES) | cytotoxicity at 10 µM
COCCn1cncc1CN1CCCC(C)(c2ccccc2)C1 (stereo not given) | 0.363%
CCn1nc(C(=O)N2CCNCC2C(=O)Nc2ccc(C)nc2)cc1C (stereo not given) | 10.2%
CC[C@@]1(O)CCN(c2ncc(Cl)cc2C(F)(F)F)C[C@H]1O | 11.6%
Clc1ccccc1OC1CCN(CC2CCOC2)CC1 (stereo not given) | -9.85%
O=C(NCCN1CCOC1=O)c1cc(-c2ccccc2)on1 | 12.3%
CN(C)c1ncnc2c1CCN(C(=O)CN1CCCCC1)C2 | -0.747%
CN(C)C(=O)CCC1CCCN(Cc2ccc(-c3cccnc3)cc2)C1 (stereo not given) | 4.96%
COc1c(F)cc(F)cc1-c1nc2c([nH]1)CCNC2 | 3.94%
CCCc1cc(N2CCC(NCCc3ccc(O)cc3)CC2)nc(C)n1 | -6%
COc1cccc(-c2cc(NCCO)nc3[nH]ccc23)n1 | 4.46%
O=S1(=O)COCCN1Cc1ccc(F)c(F)c1 | 3.42%
CC(=O)NC(C(=O)N1CCn2cncc2C1)C(C)C (stereo not given) | -14.7%
NC(=O)c1cc2c(nc1-c1ccoc1)CCC2 | 0.562%
Cc1n[nH]c(C)c1Sc1ccccc1NC(=O)N1CCOCC1 | 4.63%
CCC(C)Sc1ncc(-c2c(C#N)c(N)nc3c2COCC3)cn1 (stereo not given) | 15.1%
O=C1CCC(C(=O)N(Cc2ccsc2)CC2CCCO2)=NN1 (stereo not given) | -7.97%
NCCc1n[nH]c(=O)n1-c1cccc2ccccc12 | 3.96%
Cc1ccsc1-c1nc(CN(C)Cc2noc(C(C)C)n2)c(C)o1 | -5.85%
Cc1nccn1CCCC(=O)N1CCC2(CCC(=O)N(C(C)C)C2)CC1 | -10.8%
COc1ccnc(N2CCC3(CCCN(CC4CC4)C3=O)C2)n1 (stereo not given) | 1.13%
CCn1nc(CNC(=O)C2CC(=O)N(C3CCCC3)C2)c2ccccc21 (stereo not given) | -25.8%
O=S(=O)(NCC1CCOc2ccccc2C1)N1CCOCC1 (stereo not given) | -9.75%

Structure (SMILES) | cytotoxicity at 10 µM
COCC1CCCN(C(=O)c2cc(Cn3ccc4ccccc43)[nH]n2)C1 (stereo not given) | -11.5%
Cc1nc(CN2CCCC(Cn3cncn3)C2)nc2ccccc12 (stereo not given) | -16.2%
COC(=O)c1cc(C(=O)N2CCN(C)CC2)n(-c2ccccc2)n1 | -13.2%
CC(NC(=O)CSCC(=O)Nc1ccccc1)c1ccccc1 (stereo not given) | -6.17%
Cc1nc2ccnn2c(C)c1CCC(=O)N1CCN(C2CC2)CC1 | -7.2%
Cc1cccc(OCCNC(=O)CN2CCCC2Cn2cccn2)c1 (stereo not given) | -9.46%
Cc1cc(C)c(CNC(=O)NCc2ccc3c(c2)CCC3)c(=O)[nH]1 | 10.4%
CCNc1cc2c(nn1)CCN(C(=O)CC1CCCCC1)C2 | -10.3%
Cc1nc(CN2CCN(C(=O)c3ccn(C)c(=O)c3)CC2)cs1 | 1.73%
CCC1CN(C(=O)NCCOc2ccc3c(c2)OCO3)CCO1 (stereo not given) | -4.25%
Cc1cn2c(n1)CCC(NC(=O)c1nc(C)ncc1Cl)C2 (stereo not given) | -3.13%
OCC1CCCN1c1cc(N2CCc3ccccc3C2)ncn1 (stereo not given) | 2.53%
O=C1C[C@H]2[C@@H](CCN2C(=O)c2ccccc2)N1CCN1CCOCC1 | -3.33%
O=C(C1CCOCC1)N1CCc2ncc(CN3CCCC3)n2CC1 | -76.1%
COCCN1CCCn2cnc(CNC(=O)N(C)C)c2C1 | 4.47%
CO[C@H]1CCN(Cc2cccc(C)n2)[C@@H]2CN(Cc3cccnc3)C[C@H]12 | -11.3%
c1cnc2c(c1)cc([C@H]1CCCO1)n2CCN1CCOCC1 | -11.3%
CC(C)NC(=O)CC1COC2(CCN(Cc3cccs3)CC2)C1 (stereo not given) | 4.57%
CCOCc1nnc2n1CCN(Cc1c(C)noc1C)CC2 | -95.3%
CC(C)C(=O)N1CCCC2(C1)CN(c1nncs1)CCO2 (stereo not given) | -104%
O=C(CCc1ccccc1)N1C[C@@H]2CN(Cc3ccoc3)CCO[C@@H]2C1 | -77.8%
CSc1ncccc1C(=O)N1C[C@@H]2CC[C@H]1CN(C(=O)N(C)C)C2 | 1.71%
